Calls of active or inactive are those of the source. The calls are words filed in the database; no cut-off is given here.
Legend:
[1] = biological target: T1, Vitamin D3 receptor (Homo sapiens, UniProt P11473); test: Activation of VDR in human Caco2 cells expressing lentiviral VDRE-luciferase vector assessed as VDRE-mediated transcriptional activity measured after 24 hrs by luciferase transcriptional reporter assay; format: cell-based, Caco-2
T1 sequence (P11473 whole entry): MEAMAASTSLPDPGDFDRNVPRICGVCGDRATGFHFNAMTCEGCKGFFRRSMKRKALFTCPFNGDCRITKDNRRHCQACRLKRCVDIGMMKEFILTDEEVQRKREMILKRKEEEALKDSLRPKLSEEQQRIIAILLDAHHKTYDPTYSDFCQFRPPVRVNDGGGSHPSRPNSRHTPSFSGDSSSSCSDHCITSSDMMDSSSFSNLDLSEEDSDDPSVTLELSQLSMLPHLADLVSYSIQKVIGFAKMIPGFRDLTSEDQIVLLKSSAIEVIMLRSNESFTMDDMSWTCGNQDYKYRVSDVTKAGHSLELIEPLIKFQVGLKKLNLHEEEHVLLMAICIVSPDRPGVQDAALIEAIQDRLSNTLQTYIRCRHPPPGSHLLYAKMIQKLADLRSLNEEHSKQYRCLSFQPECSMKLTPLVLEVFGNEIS

[2] = biological target: T1, Vitamin D3 receptor; test: Activation of VDR in human HaCaT cells expressing lentiviral VDRE-luciferase vector assessed as VDRE-mediated transcriptional activity measured after 24 hrs by luciferase transcriptional reporter assay; format: cell-based
[3] = biological target: T1, Vitamin D3 receptor; test: Activation of VDR in human Jurkat cells expressing lentiviral VDRE-luciferase vector assessed as VDRE-mediated transcriptional activity measured after 24 hrs by luciferase transcriptional reporter assay; format: cell-based
[4] = Antiinflammatory activity in DBA/1 mouse splenocytes assessed as upregulation of LAIR1 level by measuring mean fluorescence intensity at 100 nM by flow cytometry (reference value: 766 +/- 22 au); format: functional, cell-based; conditions: Splenocyte
Procedure, shortened: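 Splenocytes from DBA/1 mice were cultured in EMEM with 9% charcoal-stripped FBS and treated overnight at 10^-7 M, with an ethanol vehicle control. Cells were stained with fluorochrome anti-CD4 and anti-LAIR1. LAIR1 mean fluorescence was read by multiparameter flow cytometry, gated on CD4 cells.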

[5] = biological target: T2, Vitamin D3 receptor (Homo sapiens) (UniProt P11473); test: Activation of VDR in human HaCaT cells expressing lentiviral VDRE-luciferase vector assessed as VDRE-mediated transcriptional activity up to 1000 nM measured after 24 hrs by luciferase transcriptional reporter assay; format: cell-based
T2 sequence (whole entry): T1 sequence (P11473 whole entry)
Procedure, shortened: (§1)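 Cells carry a lentiviral VDRE-luciferase reporter and were selected for 1 week with an extra 1.0 µg/mL puromycin. Growth media: Caco-2 in DMEM with 10% FBS; HaCaT in the same with 5% FBS; Jurkat in RPMI 1640 with 10% FBS. Cells were plated in FBS-free medium for 24 h, then given serial concentrations (final DMSO 0.1%) for 24 h. ONE-Glo luminescence was read after 5 min at room temperature. Triplicates.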

[6] = biological target: T2, Vitamin D3 receptor (Homo sapiens); test: Activation of VDR in human Jurkat cells expressing lentiviral VDRE-luciferase vector assessed as VDRE-mediated transcriptional activity up to 1000 nM measured after 24 hrs by luciferase transcriptional reporter assay; format: cell-based; procedure, shortened: as §1
[7] = biological target: T3, 25-hydroxyvitamin D-1 alpha hydroxylase, mitochondrial (Mus musculus, UniProt O35084); test: Ratio of Kcat to Km for mouse CYP27B1 measured per mol of phospholipid after 3 mins by HPLC; format: ADME; conditions: 0.05 h
T3 sequence (O35084 whole entry): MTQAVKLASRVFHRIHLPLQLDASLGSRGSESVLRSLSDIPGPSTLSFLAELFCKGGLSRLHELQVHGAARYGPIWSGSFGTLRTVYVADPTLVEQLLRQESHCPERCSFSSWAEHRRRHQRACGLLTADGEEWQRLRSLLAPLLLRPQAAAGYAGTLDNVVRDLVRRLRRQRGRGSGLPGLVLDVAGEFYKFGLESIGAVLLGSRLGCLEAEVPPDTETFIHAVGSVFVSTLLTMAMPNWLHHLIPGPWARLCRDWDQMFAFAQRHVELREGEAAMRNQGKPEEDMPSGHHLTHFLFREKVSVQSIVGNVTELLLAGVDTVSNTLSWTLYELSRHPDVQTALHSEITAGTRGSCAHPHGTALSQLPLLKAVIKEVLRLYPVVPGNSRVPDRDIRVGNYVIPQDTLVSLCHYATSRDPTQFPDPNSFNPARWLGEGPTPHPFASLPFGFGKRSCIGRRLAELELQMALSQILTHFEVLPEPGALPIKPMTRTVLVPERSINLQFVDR
Procedure, shortened: (§2)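 Substrate was incorporated into phospholipid vesicles at 0.0025–0.07 mol/mol PL and incubated 3 min with 0.1 µM mouse CYP27B1. Product was quantified by HPLC. Km and kcat came from a Michaelis–Menten fit, given as mean ± standard error of the curve fit.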

[8] = Growth inhibition of human SK-MEL-188 cells measured after 48 hrs by MTS/PMS assay; format: functional; conditions: SK-MEL-188, 48 h
[9] = biological target: T2, Vitamin D3 receptor (Homo sapiens); test: Activation of VDR in human Caco2 cells expressing lentiviral VDRE-luciferase vector assessed as VDRE-mediated transcriptional activity up to 1000 nM measured after 24 hrs by luciferase transcriptional reporter assay; format: cell-based; conditions: Caco-2; procedure, shortened: as §1
[10] = biological target: T3, 25-hydroxyvitamin D-1 alpha hydroxylase, mitochondrial; test: Activity of mouse CYP27B1 assessed as compound hydroxylation measured per mol of phospholipid after 3 mins by HPLC; format: ADME; conditions: 0.05 h; procedure, shortened: as §2

SMILES	EC50 [1]	EC50 [2]	EC50 [3]	Flu intensity [4]	Activity [5]	Activity [6]	Kcat/Km [7]	IC50 [8]	Activity [9]	Km [10]
C=C1/C(=C\C=C2/CCC[C@]3(C)[C@@H]([C@H](C)OCCC(C)(C)O)CC[C@@H]23)C[C@@H](O)C[C@@H]1O [MAXACALCITOL]	144 nM	160 nM	0.855 nM	1480 a.u.	–	–	–	–	–	–
C=C1CC[C@H](O)C/C1=C/C=C1\CCC[C@@]2(C)[C@H]1CC[C@@H]2[C@@](C)(O)C[C@@H](O)CC(C)C	–	–	–	1480 a.u.	inactive	inactive	4731	0.01 nM	inactive	5.2 ×10⁻³ mol/mol
C=C1CC[C@H](O)C/C1=C/C=C1\CCC[C@@]2(C)[C@H]1CC[C@@H]2[C@@](C)(O)C[C@H](O)CC(C)C	562 nM	484 nM	653 nM	1480 a.u.	–	–	5087	0.01 nM	–	2.3 ×10⁻³ mol/mol
C=C1/C(=C\C=C2/CCC[C@@]3(C)[C@H]2CC[C@@H]3[C@@](C)(O)C[C@@H](O)CC(C)C)C[C@@H](O)C[C@@H]1O	241 nM	175 nM	203 nM	1480 a.u.	–	–	–	0.01 nM	–	–
C=C1/C(=C\C=C2/CCC[C@]3(C)[C@@H]([C@H](C)CCCC(C)(C)O)CC[C@@H]23)C[C@@H](O)C[C@@H]1O	–	–	–	1360 a.u.	–	–	–	–	–	–
C=C1/C(=C\C=C2/CCC[C@@]3(C)[C@H]2CC[C@@H]3[C@@](C)(O)C[C@H](O)CC(C)C)C[C@@H](O)C[C@@H]1O	172 nM	117 nM	30.6 nM	1480 a.u.	–	–	–	0.01 nM	–	–

Source: ChEMBL document CHEMBL3822391, “Synthesis and Biological Evaluation of Vitamin D3 Metabolite 20S,23S-Dihydroxyvitamin D3 and Its 23R Epimer” (J Med Chem, 2016)
